pIC50, pKd: −log10 of the molar value. Active and inactive are the calls of the source. No cut-off for these calls is given here.
Assays:
[1] = Binding affinity to Clostridioides difficile-specific DNA adenine methyltransferase by MicroCal PEAQ-ITC instrument analysis
[2] = (§1) Inhibition of Clostridioides difficile-specific DNA adenine methyltransferase mediated methylation using 5'-CGA TTC AAA AAG TCC CAA G-3' and 3'-GCT AAG TTT TTC AGG GTT C-5' as substrate and SAM as cosubstrate preincubated for 5 mins followed by substrate and cosubstrate addition and measured after 3 mins by MTase glo assay
[3] = target: Histone-lysine N-methyltransferase, H3 lysine-79 specific (Homo sapiens) (UniProt Q8TEK3); test: (§2) Inhibition of human DOT1L using oligonucleosome as substrate and 3H-SAM as cosubstrate at 10 uM pretreated with compound for 20 mins in presence of oligonucleosome followed by cosubstrate addition and measured after 1 hr; details: time 80.0 min
Sequence of Histone-lysine N-methyltransferase, H3 lysine-79 specific (Homo sapiens) (Q8TEK3 whole entry, looked up): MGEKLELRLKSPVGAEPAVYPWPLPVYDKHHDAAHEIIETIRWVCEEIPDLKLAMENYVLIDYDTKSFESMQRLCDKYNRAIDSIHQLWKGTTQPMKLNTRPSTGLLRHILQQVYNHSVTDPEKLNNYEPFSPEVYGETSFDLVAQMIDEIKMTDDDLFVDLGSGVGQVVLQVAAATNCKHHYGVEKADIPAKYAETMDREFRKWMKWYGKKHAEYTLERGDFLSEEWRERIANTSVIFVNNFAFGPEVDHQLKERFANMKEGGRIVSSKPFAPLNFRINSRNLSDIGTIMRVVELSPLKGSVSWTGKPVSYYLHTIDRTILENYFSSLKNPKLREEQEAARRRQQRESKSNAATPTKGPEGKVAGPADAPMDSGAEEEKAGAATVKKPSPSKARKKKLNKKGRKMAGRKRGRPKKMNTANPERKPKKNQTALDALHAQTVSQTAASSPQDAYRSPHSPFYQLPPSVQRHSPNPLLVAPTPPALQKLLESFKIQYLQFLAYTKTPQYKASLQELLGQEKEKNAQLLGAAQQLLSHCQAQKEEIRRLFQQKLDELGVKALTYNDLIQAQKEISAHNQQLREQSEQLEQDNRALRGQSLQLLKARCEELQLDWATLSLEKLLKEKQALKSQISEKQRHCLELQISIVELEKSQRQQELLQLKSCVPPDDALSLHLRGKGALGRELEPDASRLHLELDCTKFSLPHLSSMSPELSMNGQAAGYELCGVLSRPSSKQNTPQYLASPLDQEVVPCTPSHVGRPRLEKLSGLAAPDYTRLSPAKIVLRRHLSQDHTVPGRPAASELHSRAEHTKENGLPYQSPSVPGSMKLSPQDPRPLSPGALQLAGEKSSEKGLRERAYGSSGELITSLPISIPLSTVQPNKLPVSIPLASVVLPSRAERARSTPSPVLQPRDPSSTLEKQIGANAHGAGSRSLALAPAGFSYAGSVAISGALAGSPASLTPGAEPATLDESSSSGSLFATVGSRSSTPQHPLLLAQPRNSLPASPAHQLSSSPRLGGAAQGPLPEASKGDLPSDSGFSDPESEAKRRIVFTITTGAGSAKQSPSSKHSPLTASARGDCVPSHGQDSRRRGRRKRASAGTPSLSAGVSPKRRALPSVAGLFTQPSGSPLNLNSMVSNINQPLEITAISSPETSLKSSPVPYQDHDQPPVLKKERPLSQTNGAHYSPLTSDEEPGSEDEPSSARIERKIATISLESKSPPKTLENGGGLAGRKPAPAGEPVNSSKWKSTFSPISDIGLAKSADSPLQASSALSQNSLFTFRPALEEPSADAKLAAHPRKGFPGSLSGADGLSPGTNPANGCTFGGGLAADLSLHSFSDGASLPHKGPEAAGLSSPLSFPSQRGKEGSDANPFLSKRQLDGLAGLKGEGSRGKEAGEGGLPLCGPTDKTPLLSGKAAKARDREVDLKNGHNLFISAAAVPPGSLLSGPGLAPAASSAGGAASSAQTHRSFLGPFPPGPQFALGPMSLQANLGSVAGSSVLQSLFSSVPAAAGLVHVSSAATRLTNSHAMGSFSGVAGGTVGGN
Outline: (§3)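 Enzymes (DOT1L 1 nM; EZH2, G9a, PRMT1 5 nM) mixed with substrate (0.05 mg/mL oligonucleosomes for DOT1L; 0.05 mg/mL core histone for EZH2; 5 μM H3 1–21 peptide for G9a; 5 μM H4 for PRMT1). Compound (10 μM) added for 20 min at room temperature, then 1 μM ³H-SAM for 1 h at 30 °C; filter-paper read-out. Triplicates, mean ± SD.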

[4] = target: Protein arginine N-methyltransferase 1 (Homo sapiens) (UniProt Q99873); test: Inhibition of PRMT1 (unknown origin) using histone H4 as substrate and 3H-SAM as cosubstrate at 10 uM pretreated with compound for 20 mins in presence of histone H4 followed by cosubstrate addition and measured after 1 hr; details: time 80.0 min; outline: as §3
Sequence of Protein arginine N-methyltransferase 1 (Homo sapiens) (Q99873 whole entry, looked up, the tested form may be a part): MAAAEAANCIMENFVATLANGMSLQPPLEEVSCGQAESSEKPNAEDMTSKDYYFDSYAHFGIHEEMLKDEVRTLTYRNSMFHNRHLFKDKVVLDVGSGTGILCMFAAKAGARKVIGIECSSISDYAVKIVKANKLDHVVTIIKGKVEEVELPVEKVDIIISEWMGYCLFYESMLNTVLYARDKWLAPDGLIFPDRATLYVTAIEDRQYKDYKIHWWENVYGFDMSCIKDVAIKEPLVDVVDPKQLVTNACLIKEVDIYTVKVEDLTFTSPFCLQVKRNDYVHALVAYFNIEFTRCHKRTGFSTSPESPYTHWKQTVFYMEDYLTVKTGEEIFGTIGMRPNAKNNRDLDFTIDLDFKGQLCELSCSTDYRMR

[5] = target: T1, Histone-lysine N-methyltransferase EHMT2 (Homo sapiens) (UniProt Q96KQ7); test: as §2, with “G9a (913 to 1193 residues) expressed in Escherichia coli BL21 (DE3)-gold cells” for “DOT1L”, “histone H3 (1 to 21 residues)” for “oligonucleosome”; details: time 80.0 min; outline: as §3
T1 sequence (whole entry): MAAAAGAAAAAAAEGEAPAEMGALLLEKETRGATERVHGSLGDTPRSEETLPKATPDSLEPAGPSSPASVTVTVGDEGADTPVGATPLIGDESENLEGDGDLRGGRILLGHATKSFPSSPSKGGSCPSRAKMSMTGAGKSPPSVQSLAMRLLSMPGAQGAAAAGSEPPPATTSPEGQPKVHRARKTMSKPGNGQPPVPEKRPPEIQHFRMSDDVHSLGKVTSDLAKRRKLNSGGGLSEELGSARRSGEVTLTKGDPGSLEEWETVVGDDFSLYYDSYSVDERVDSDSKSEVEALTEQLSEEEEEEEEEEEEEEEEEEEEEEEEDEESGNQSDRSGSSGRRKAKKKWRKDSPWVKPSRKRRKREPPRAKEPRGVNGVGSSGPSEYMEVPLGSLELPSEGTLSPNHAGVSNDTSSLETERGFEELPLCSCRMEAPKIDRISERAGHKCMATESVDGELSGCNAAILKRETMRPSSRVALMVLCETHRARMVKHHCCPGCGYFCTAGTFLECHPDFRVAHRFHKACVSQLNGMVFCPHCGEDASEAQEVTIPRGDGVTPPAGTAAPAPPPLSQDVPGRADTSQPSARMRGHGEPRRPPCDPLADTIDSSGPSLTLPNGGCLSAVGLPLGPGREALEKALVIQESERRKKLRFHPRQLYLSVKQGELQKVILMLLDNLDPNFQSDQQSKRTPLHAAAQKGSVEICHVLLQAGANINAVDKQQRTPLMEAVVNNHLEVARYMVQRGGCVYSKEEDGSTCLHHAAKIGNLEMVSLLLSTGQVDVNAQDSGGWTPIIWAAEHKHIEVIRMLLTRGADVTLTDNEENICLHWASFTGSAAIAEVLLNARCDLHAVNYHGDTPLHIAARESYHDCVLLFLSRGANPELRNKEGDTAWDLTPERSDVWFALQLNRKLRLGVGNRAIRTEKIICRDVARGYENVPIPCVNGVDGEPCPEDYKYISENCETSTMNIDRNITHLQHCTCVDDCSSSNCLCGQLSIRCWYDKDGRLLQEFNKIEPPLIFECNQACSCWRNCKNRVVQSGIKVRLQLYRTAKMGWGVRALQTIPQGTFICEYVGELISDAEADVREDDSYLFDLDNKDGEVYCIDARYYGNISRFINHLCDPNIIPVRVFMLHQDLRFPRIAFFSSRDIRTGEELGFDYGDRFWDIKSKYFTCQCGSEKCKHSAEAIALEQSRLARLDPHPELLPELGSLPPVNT

[6] = target: DNMT3A-DNMT3L (Mus musculus) (UniProt O88508+Q9CWR8); test: Inhibition of mouse DNMT3A/DNMT3L using 5'-G CATGCGTTCTAATTAGAAUGCATG-3' and 3'-GTA CGS AAG ATT AAT CTT GCG TAC G-5' as substrate and SAM as cosubstrate at 10 uM incubated for 1 hr; format: protein-complex assay
Sequence of DNMT3A-DNMT3L (Mus musculus) (Q9CWR8 whole entry, looked up, other chains not shown): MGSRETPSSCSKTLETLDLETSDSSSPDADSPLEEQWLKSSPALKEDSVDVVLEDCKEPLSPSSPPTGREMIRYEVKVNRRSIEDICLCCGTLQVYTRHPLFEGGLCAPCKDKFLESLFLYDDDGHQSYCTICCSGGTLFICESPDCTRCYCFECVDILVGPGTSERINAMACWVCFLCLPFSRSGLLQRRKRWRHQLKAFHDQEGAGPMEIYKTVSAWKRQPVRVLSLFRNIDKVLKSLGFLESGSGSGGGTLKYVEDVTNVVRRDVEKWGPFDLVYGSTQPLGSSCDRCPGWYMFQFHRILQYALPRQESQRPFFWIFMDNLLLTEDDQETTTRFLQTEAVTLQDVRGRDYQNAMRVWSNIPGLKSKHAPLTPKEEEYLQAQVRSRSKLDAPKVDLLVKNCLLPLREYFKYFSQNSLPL
Outline: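 Dnmt3a-3L (0.5 μM) with 5 μM dsDNA, 25 μM SAM and 10 μM inhibitor in 20 mM Tris pH 7.5, 40 mM NaCl, 4 mM DTT, 20% glycerol, run 1 h at 37 °C.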

[7] = system: Caulobacter vibrioides; test: Inhibition of Caulobacter vibrioides CcrM using 5'-CGA TTC AAA AAG TCC CAA G-3' and 3'-GCT AAG TTT TTC AGG GTT C-5' as substrate and SAM as cosubstrate at 10 uM incubated for 5 mins
Outline: (§4)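 Conditions were enzyme 0.1 μM, DNA 5 μM, SAM 30 μM, inhibitor 10 μM, at ~22 °C in 50 mM Tris–HCl pH 7.5, 100 mM NaCl, 1 mM DTT, 0.25% DMSO, run 5 min. Substrate and SAM levels were above K_M.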

[8] = target: T2, DNA adenine methylase (Escherichia coli K-12) (UniProt P0AEE8); test: Inhibition of Escherichia coli Dam using 5'-CCG CGG ATC CTG CT-3' and 3'-GGC GCC TAG GAC GA-5' as substrate and SAM as cosubstrate at 10 uM incubated for 5 mins; outline: as §4
T2 sequence (whole entry): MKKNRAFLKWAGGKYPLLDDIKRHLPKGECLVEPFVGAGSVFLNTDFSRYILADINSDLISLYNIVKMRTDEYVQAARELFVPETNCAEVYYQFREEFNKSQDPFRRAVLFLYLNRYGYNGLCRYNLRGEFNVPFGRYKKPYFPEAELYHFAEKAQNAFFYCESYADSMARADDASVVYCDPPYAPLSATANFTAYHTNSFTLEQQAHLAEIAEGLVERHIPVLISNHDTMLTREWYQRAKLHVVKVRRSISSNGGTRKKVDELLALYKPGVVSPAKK

[9] = target: mRNA (2'-O-methyladenosine-N(6)-)-methyltransferase (Homo sapiens) (UniProt Q9H4Z3); test: Inhibition of human PCIF1 using m7GpppAmG as substrate and SAM as cosubstrate at 10 uM incubated for 15 mins
Sequence of mRNA (2'-O-methyladenosine-N(6)-)-methyltransferase (Homo sapiens) (Q9H4Z3 whole entry): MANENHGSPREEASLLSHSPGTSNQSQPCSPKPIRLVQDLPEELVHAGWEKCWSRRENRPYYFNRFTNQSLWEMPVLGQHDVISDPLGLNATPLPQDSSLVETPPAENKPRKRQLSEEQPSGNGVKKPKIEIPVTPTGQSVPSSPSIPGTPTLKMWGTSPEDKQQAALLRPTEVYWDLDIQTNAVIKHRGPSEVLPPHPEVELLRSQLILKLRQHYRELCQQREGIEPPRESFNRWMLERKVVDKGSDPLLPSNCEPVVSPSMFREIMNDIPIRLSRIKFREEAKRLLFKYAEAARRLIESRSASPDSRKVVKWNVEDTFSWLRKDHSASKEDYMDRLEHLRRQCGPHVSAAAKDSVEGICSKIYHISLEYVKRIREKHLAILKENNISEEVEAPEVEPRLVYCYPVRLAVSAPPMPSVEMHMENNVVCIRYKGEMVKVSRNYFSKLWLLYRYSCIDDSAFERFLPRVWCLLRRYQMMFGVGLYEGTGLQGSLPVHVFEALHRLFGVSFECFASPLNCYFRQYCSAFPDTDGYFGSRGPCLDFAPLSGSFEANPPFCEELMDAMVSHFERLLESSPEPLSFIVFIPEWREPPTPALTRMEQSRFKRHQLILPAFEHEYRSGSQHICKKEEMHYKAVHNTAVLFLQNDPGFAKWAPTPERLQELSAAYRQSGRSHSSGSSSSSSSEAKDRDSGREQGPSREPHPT
Outline: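 Enzyme 0.1 μM with 5 μM RNA, 30 μM SAM and 10 μM inhibitor at ~22 °C in 50 mM Tris–HCl pH 7.5, 100 mM NaCl, 1 mM DTT, 0.25% DMSO. PCIF1 run 15 min with capped RNA; MettL5-Trm112 run 1 h with ssRNA.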

[10] = Binding affinity to Clostridioides difficile-specific DNA adenine methyltransferase PDB 7RFK by MicroCal PEAQ ITC analysis
Outline: (§5)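 CamA (pXC2184 construct) in 325 mM NaCl, 20 mM Tris–HCl pH 7.5, 0.5 mM TCEP, 10% DMSO at 25 °C; 200–900 μM compound titrated into 20–60 μM protein (0.2 μL initial injection then 18 × 2 μL; reverse titration for poorly soluble compounds). Data fitted to a one-site model with offset subtracted to obtain K_D.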

[11] = as §1, with “PDB 7RFK” for “mediated methylation”, “MTase-Glo” for “MTase glo”
Outline: (§6)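 Then 2.5 μM 19-bp dsDNA and 40 μM SAM were added, 3 min at ~22 °C, TFA quench (0.1%). Luminescent SAH readout against a serially diluted SAH standard curve; IC50 and Hill slope reported.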

[12] = system: Clostridioides difficile; test: as §1, with “as cosubstrate at 1 to 10 uM preincubated for” for “as cosubstrate preincubated for”; details: dose 1-10 µM, time 8.0 min
[13] = as §1, with “PDB 7RFM” for “mediated methylation”, “MTase-Glo” for “MTase glo”; outline: as §6
[14] = Binding affinity to Clostridioides difficile-specific DNA adenine methyltransferase PDB 7RFM by MicroCal PEAQ ITC analysis; outline: as §5
[15] = Binding affinity to Clostridioides difficile-specific DNA adenine methyltransferase by MicroCal PEAQ ITC analysis
Outline: (§7)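 Test compound (200–900 μM) titrated into CamA (20–60 μM) at 25 °C in 325 mM NaCl, 20 mM Tris–HCl pH 7.5, 0.5 mM TCEP, 10% DMSO; 0.2 μL initial plus 18 × 2 μL injections. Reverse titration used for poorly soluble compounds. Data fitted to a one-site model with offset subtracted; K_D, ΔH, −TΔS and ΔG derived from the fit.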

[16] = system: Clostridioides difficile; test: (§8) Inhibition of Clostridioides difficile-specific DNA adenine methyltransferase using 5'-CGA TTC AAA AAG TCC CAA G-3' and 3'-GCT AAG TTT TTC AGG GTT C-5' as substrate and SAM as cosubstrate at 50 uM preincubated for 5 mins followed by substrate and cosubstrate addition and measured after 3 mins by MTase-Glo assay; details: time 8.0 min
[17] = Binding affinity to Clostridioides difficile-specific DNA adenine methyltransferase PDB 7RFL by MicroCal PEAQ ITC analysis; outline: as §5
[18] = as §8, with “methyltransferase PDB 7RFL” for “methyltransferase”, “cosubstrate” for “cosubstrate at 50 uM”; outline: as §6
[19] = system: Clostridioides difficile; test: Binding affinity to Clostridioides difficile-specific DNA adenine methyltransferase assessed as change in enthalpy by MicroCal PEAQ-ITC instrument analysis; outline: as §7
[20] = Binding affinity to Clostridioides difficile-specific DNA adenine methyltransferase PDB 8CXS by MicroCal PEAQ ITC analysis; outline: as §7
[21] = as §8, with “methyltransferase PDB 8CXS” for “methyltransferase”, “cosubstrate” for “cosubstrate at 50 uM”
Outline: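 Reaction started with 2.5 μM dsDNA and 40 μM SAM (final), run 3 min, then quenched with 0.1% TFA. SAH measured by MTase-Glo luminescence against an SAH standard curve.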

| Structure (SMILES) | pKd [1] | pIC50 [2] | also measured |
| --- | --- | --- | --- |
| OC[C@H]1O[C@@H](n2cnc3c(NCCCc4ccccc4)ncnc32)[C@H](O)[C@@H]1O | 6.30 | 6.15 |  |
| OC[C@H]1O[C@@H](n2cnc3c(NCc4ccccc4)ncnc32)[C@H](O)[C@@H]1O [N6-BENZYLADENOSINE] | 4.89 | 4.82 |  |
| Nc1ncnc2c1ncn2[C@@H]1O[C@H](CSCC[C@H](N)C(=O)O)[C@@H](O)[C@H]1O |  |  | inhibition [3]: Active; inhibition [4]: Active; inhibition [5]: Active |
| Nc1ncnc2c1ncn2[C@@H]1O[C@H](C[C@@H](N)CC[C@H](N)C(=O)O)[C@@H](O)[C@H]1O [SINEFUNGIN] |  |  | inhibition [6]: Active; inhibition [7]: Active; inhibition [8]: Active; inhibition [9]: Active; pKd [10]: 4.64; pIC50 [11]: 4.62 |
| OC[C@H]1O[C@@H](n2cnc3c(NCCCC4CCNCC4)ncnc32)[C@H](O)[C@@H]1O |  | 5.42 |  |
| CC(C)(C)OC(=O)NCCC1CCN(c2ncnc3c2ncn3[C@@H]2O[C@H](CO)[C@@H](O)[C@H]2O)CC1 |  |  | inhibition [12]: inactive |
| CC(C)N(CCCNC(=O)Nc1ccc(C(C)(C)C)cc1)C[C@H]1O[C@@H](n2ccc3c(N)ncnc32)[C@H](O)[C@@H]1O |  |  | pIC50 [13]: 4.37; pKd [14]: 4.74 |
| OC[C@H]1O[C@@H](n2cnc3c(N[C@H]4CCc5ccccc54)ncnc32)[C@H](O)[C@@H]1O | 4.31 | 4.37 |  |
| Nc1ncnc2c1ncn2[C@@H]1O[C@H](CO)[C@@H](O)[C@H]1O [ADENOSINE] |  |  | pKd [15]: < 4.15 |
| OC[C@H]1O[C@@H](n2cnc3c(NCCCCc4ccccc4)ncnc32)[C@H](O)[C@@H]1O | 5.80 | 5.80 |  |
| OC[C@H]1O[C@@H](n2cnc3c(NCCc4ccccc4)ncnc32)[C@H](O)[C@@H]1O | 5.54 | 5.60 |  |
| CC(C)(C)OC(=O)N1CCC(CNc2ncnc3c2ncn3[C@@H]2O[C@H](CO)[C@@H](O)[C@H]2O)CC1 | 5.96 | 5.70 |  |
| CC(C)N(CCCNC(=O)Nc1ccc(C(C)(C)C)cc1)C[C@H]1O[C@@H](n2cc(Br)c3c(N)ncnc32)[C@H](O)[C@@H]1O |  |  | inhibition [16]: Active; pKd [17]: 5.20; pIC50 [18]: 5.33 |
| Nc1ccc(CNc2ncnc3c2ncn3[C@@H]2O[C@H](CO)[C@@H](O)[C@H]2O)cc1 | 4.85 | 5.00 | deltaH [19]: -12.2 kcal/mol |
| Nc1ccc(CCCNc2ncnc3c2ncn3[C@@H]2O[C@H](CO)[C@@H](O)[C@H]2O)cc1 | 5.82 | 5.85 |  |
| OC[C@H]1O[C@@H](n2cnc3c(NCCCCCc4ccccc4)ncnc32)[C@H](O)[C@@H]1O | 5.89 | 5.89 |  |
| CSC[C@H]1O[C@@H](n2cnc3c(N)ncnc32)[C@H](O)[C@@H]1O [METHYLTHIOADENOSINE] | 4.96 | 4.74 | pKd [20]: 5.00; pIC50 [21]: 4.74 |
| CC(C)(C)OC(=O)N1CCC2(CCN(c3ncnc4c3ncn4[C@@H]3O[C@H](CO)[C@@H](O)[C@H]3O)CC2)C1 |  |  | inhibition [12]: inactive |
| Nc1ccc(CCNc2ncnc3c2ncn3[C@@H]2O[C@H](CO)[C@@H](O)[C@H]2O)cc1 | 4.74 |  |  |
| OC[C@H]1O[C@@H](n2cnc3c(NCc4ccc(O)cc4)ncnc32)[C@H](O)[C@@H]1O | 5.28 | 5.32 |  |

— ChEMBL document CHEMBL5316295, “Systematic Design of Adenosine Analogs as Inhibitors of a Clostridioides difficile-Specific DNA Adenine Methyltransferase Required for Normal Sporulation and Persistence” (J Med Chem, 2023)
